As usually defined, the IC50 is the point on the concentration scale where inhibition reaches its midpoint.

Active and inactive are the calls of the source. The rule behind the calls is not given here.

3-hydroxykynurenine transaminase (Aedes aegypti), sequence (Q0IG34 whole entry): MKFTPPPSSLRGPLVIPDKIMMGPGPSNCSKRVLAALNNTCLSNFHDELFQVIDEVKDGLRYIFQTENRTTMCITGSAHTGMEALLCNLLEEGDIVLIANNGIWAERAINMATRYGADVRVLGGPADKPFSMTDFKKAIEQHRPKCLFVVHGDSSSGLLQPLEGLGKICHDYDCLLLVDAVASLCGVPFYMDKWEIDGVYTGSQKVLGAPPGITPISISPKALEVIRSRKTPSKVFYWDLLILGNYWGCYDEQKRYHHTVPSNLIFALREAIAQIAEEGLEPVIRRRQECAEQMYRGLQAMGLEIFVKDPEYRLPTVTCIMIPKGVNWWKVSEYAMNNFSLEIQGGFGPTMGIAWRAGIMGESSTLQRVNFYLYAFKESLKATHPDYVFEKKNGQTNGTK

The first test has as its target 3-hydroxykynurenine transaminase (Aedes aegypti) (UniProt Q0IG34). Nature of the test: Competitive inhibition of Aedes aegypti 3-hydroxykynurenine transaminase at 300 uM using varying level of 3-D,L hydroxy kynurenine as substrate by Lineweaver-Burk plot analysis.
As for `O=C(O)CCc1nc(-c2ccccc2)no1`, the inhibition entry is “Active”.

Tested on in a further test: not listed separately
Nature of the test: Inhibition of recombinant Aedes aegypti RecLab N-terminal Trx-fused/His6-tagged 3-hydroxykynurenine transaminase H360M mutant expressed in Escherichia coli Rosetta 2 (DE3) assessed as reduction in conversion of 3-hydroxy kynurenine to xanthurenic-acid using 3-D,L hydroxy kynurenine as substrate preincubated with PLP cofactor and enzyme and 30 mins later incubated with 3-D,L-HK and measured after 5 mins by microplate reader assay. In a few lines: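 Recombinant AeHKT (2 μg) in 200 mM HEPES/100 mM NaCl with 2 mM 3-D,L-HK, 2 mM sodium pyruvate and 40 μM PLP. Reaction ran 5 min at 50 °C and was stopped with 10 mM FeCl3 in 0.1 M HCl. The XA–Fe3+ complex was read at 570 nm, and XA was quantified against a calibration curve. Run in duplicate.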
In the case of `O=C(O)CCc1nc(-c2ccc(Cl)cc2)no1`, the 50% inhibitory concentration (IC50) is 85 µM.

Consider `Cc1cccc(-c2noc(CCC(=O)O)n2)c1`, for which the IC50 came out at 110 µM.

Consider `Cc1ccc(-c2noc(CCC(=O)O)n2)cc1`, for which the IC50 came to 73 µM.

On to `O=C(O)CCc1nc(-c2ccccc2F)no1`, for which the IC50 was found to be 116 µM.

On to `O=C(O)CCCc1nc(-c2ccc(Cl)cc2)no1`, for which the 50% inhibitory concentration (IC50) was 294 µM.

In the case of `O=C(O)CCCc1nc(-c2ccc(I)cc2)no1`, the IC50 was 42 µM.

With `COc1ccc(-c2noc(CCC(=O)O)n2)cc1`, the half-maximal inhibitory concentration (IC50) is 35 µM.

Take `COc1cccc(-c2noc(CCC(=O)O)n2)c1`: the IC50 came out at 157 µM.

`Cc1cccc(-c2noc(CCCC(=O)O)n2)c1`: the IC50 came out at 54 µM.

As to `Cc1ccc(-c2noc(CCCC(=O)O)n2)cc1`, the IC50 was 88 µM.

With `O=C(O)CCc1nc(-c2cccs2)no1`, the IC50 turned out to be 68 µM.

Regarding `O=C(O)CCCc1nc(-c2cccc3ccccc23)no1`, the 50% inhibitory concentration (IC50) is 63 µM.

As for `Cc1ccccc1-c1noc(CCC(=O)O)n1`, the IC50 was 339 µM.

As to `O=C(O)CCCc1nc(-c2ccc3c(c2)OCO3)no1`, the IC50 amounted to 87 µM.

As for `O=C(O)CCc1nc(-c2ccc(Br)cc2)no1`, the half-maximal inhibitory concentration (IC50) was 119 µM.

With `O=C(O)CCc1nc(-c2cccc(Br)c2)no1`, the IC50 worked out at 61 µM.

Take `O=C(O)CCCc1nc(-c2ccc(C(F)(F)F)cc2)no1`: the IC50 came to 70 µM.

Turning to `O=C(O)CCc1nc(-c2ccc3c(c2)OCO3)no1`, the IC50 stood at 83 µM.

With `O=C(O)CCc1nc(-c2ccco2)no1`, the IC50 worked out at 84 µM.

For `O=C(O)CCCc1nc(-c2ccc(Cl)c(Cl)c2)no1`, the IC50 is 64 µM.

As for `O=C(O)CCc1nc(-c2ccccc2Cl)no1`, the half-maximal inhibitory concentration (IC50) was 77 µM.

Regarding `O=C(O)CCc1nc(-c2ccc(C(F)(F)F)cc2)no1`, the IC50 was determined as 42 µM.

Turning to `O=C(O)CCc1nc(-c2ccccc2)no1`, the IC50 came to 139 µM.

For `COc1ccc(-c2noc(CCCC(=O)O)n2)cc1`, the IC50 is 101 µM.

As to `O=C(O)CCc1nc(-c2ccc([N+](=O)[O-])cc2)no1`, the IC50 was found to be 76 µM.

Take `O=C(O)CCc1nc(-c2ccc(F)cc2)no1`: the IC50 came to 124 µM.

As for `O=C(O)CCCc1nc(-c2ccccc2)no1`, the IC50 is 72 µM.

Take `O=C(O)CCc1nc(-c2cccc([N+](=O)[O-])c2)no1`: the IC50 was 85 µM.

As to `O=C(O)CCc1nc(-c2ccc(Cl)c(Cl)c2)no1`, the IC50 came out at 86 µM.

`O=C(O)CCCc1nc(-c2ccc(Br)cc2)no1`: the IC50 was 110 µM.

(Values after ChEMBL document CHEMBL4680070, “A second generation of 1,2,4-oxadiazole derivatives with enhanced solubility for inhibition of 3-hydroxykynurenine transaminase (HKT) from Aedes aegypti” (RSC Med Chem, 2021).)
